These results are taken from ChEMBL document CHEMBL1153527, “Discovery of a novel series of quinolone and naphthyridine derivatives as potential topoisomerase I inhibitors by scaffold modification” (J Med Chem, 2009).

pIC50: −log10 of the molar value. ≈ marks a conversion by molar mass, not a printed value. Calls of active or inactive are those of the source. The calls are words filed in the database; no cut-off is given here.

Experiment [1] deals with U-937. The experiment is described as follows: Cytotoxicity against human U937 cells expressing p53 mutant after 48 hrs by SRB assay. It is filed as functional, cell-based. Particulars: U-937, 48 h. For orientation: The SRB assay estimates cell density from bound dye.
Experiment [2] has as its system SK-OV-3. Put plainly: Reduction in topoisomerase 1 expression in human SKOV3 cells by immunocytochemistry. It is filed as functional, cell-based. In a few lines: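 HT-29 and SKOV-3 cells were grown on slides and treated with compound at several concentrations, with an untreated control. Cells were fixed and permeabilised, and endogenous peroxidase was quenched with 0.3% H2O2/methanol. After blocking with 10% goat serum, slides were stained with anti-Top I (1:100, 10 h), then biotinylated secondary and avidin-biotin-HRP, and developed with DAB.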

The subject of experiment [3] is HepG2. The experiment is described as follows: Cytotoxicity against human HepG2 cells expressing wild type p53 after 48 hrs by SRB assay. It counts as functional, cell-based. The settings on record: HepG2, 48 h. The gist of the method:
(§1)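 Cell lines came from CCRC, Taiwan. Cells were seeded at about 5 × 10^3 per well and left overnight. They were then given serum-free medium containing 0-10 μM compound (0.08-10 μM serial dilutions) for 48 h at 37 °C. Cells were fixed with TCA (10% final), stained with SRB (0.4% final), and the dye was dissolved in 10 mM Tris with A515 read. IC50 was taken from a fitted log concentration-response curve.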

The test system of experiment [4] is PC-3. Put plainly: Cytotoxicity against p53-deficient human PC3 cells after 48 hrs by SRB assay. It counts as functional, cell-based. Particulars: PC-3, 48 h. In a few lines: as §1
Experiment [5] deals with HT-29. Put plainly: Antitumor activity against human HT-29 cells xenografted in athymic BALB/c nude mouse at 75 mg/kg, ip for 10 days measured after 30 days relative to placebo control. It is filed as functional. Particulars: route intraperitoneal. The gist of the method: (§2)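 Female athymic BALB/c nude mice (35-40 days old, 18-22 g). HT-29 tumours first grown from 1 × 10^7 cells injected s.c. in the axillary fossa, then excised and transplanted. Treatment started at 100-300 mm3. Groups of n=6 were dosed i.p. daily in 400 μL: saline for 10 days, 5 mg/kg for 2 days, or 75/150 mg/kg for 10 days. Caliper volume was V=1/2·a·b². Values are relative to start volume, compared with placebo by Student's t test, and mice were killed on day 30.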
On the technique in general: Xenograft models place foreign cells or tissue in a host animal.

Experiment [6] in a line: Cytotoxicity against estrogen receptor-negative human […] cells expressing p53 mutant after 48 hrs by SRB assay. It is filed as functional, cell-based. In a few lines:
as §1

For experiment [7], the system named is HT-29. The experiment is described as follows: Antitumor activity against human HT-29 cells xenografted in athymic BALB/c nude mouse at 150 mg/kg, ip for 10 days measured after 30 days relative to placebo control. It is filed as functional. Particulars: route intraperitoneal. The gist of the method:
as §2

Experiment [8] concerns KB. The experiment is described as follows: Cytotoxicity against human KB cells after 48 hrs by MTT assay. It counts as functional, cell-based.
Experiment [9] relates to Bel-7402. Put plainly: Cytotoxicity against human Bel7402 cells after 48 hrs by MTT assay. It counts as functional, cell-based. The settings on record: Bel-7402, 48 h. (Formazan colour is commonly taken as a measure of viable cells.)
Experiment [10] has as its system THP-1. Put plainly: Cytotoxicity against human THP1 cells expressing p53 mutant after 48 hrs by SRB assay. The settings on record: THP-1, 48 h. It counts as functional, cell-based.
The subject of experiment [11] is SK-OV-3. The experiment is described as follows: Induction of apoptosis in human SKOV3 cells assessed as morphological changes at 0.25 ug/mL after 24 hrs by immunostaining. It is filed as functional, cell-based. The gist of the method: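 SKOV3 and HT-29 cells were treated with 0.25 or 5 μg/mL for 24 h. Cell morphology was assessed by microscopy after fixation in 4% formaldehyde and Hoechst 33342 staining (10 μg/mL), against an untreated control.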

The subject of experiment [12] is AGS. The experiment is described as follows: Cytotoxicity against human AGS cells expressing wild type p53 after 48 hrs by SRB assay. It is filed as functional, cell-based. In a few lines: as §1
The subject of experiment [13] is SK-OV-3. The experiment is described as follows: Induction of apoptosis in human SKOV3 cells assessed as apoptotic cells at 10 ug/mL after 24 hrs by annexin V/propidium iodide-based flow cytometry. It is filed as functional. In a few lines:
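SKOV-3 or HT-29 cells (1-5 × 10^6 cells/mL) were incubated with 0, 5 or 10 μg/mL compound for 24 h. They were then washed and stained with EGFP-Annexin V/PI and analysed immediately by flow cytometry. Annexin V+/PI− cells were scored as apoptotic; PI-permeant cells were scored as necrotic.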

In experiment [14] the target is T1, DNA topoisomerase 1 (Homo sapiens) (UniProt P11387).
T1 sequence (whole entry): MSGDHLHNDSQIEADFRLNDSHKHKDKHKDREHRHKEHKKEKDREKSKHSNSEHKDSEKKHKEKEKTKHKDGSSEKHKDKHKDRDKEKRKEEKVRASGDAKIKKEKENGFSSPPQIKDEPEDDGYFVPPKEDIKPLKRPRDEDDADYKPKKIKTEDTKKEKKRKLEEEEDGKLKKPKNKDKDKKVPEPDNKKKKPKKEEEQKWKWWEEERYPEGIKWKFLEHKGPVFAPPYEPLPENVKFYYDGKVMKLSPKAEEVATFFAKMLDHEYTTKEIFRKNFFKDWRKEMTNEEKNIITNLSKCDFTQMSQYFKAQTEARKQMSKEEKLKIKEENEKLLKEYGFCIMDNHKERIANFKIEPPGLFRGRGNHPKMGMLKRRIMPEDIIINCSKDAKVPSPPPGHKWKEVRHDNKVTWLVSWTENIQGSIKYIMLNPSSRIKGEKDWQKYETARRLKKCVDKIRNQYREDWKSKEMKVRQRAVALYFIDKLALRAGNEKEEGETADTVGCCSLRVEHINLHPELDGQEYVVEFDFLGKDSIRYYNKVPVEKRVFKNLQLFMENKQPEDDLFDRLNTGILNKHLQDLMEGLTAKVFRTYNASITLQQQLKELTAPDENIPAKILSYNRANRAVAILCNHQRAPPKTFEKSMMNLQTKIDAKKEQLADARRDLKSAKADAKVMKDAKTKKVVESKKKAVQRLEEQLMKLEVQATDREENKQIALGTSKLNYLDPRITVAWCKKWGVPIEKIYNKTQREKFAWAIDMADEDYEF
The experiment is described as follows: Induction of human topoisomerase 1-mediated chromosomal DNA strand breaks in HT-29 cells at 10 uM after 1 hr by comet assay. It counts as cell-based. In a few lines: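 HT-29 cells were seeded at 1 × 10^4 per well and attached overnight, then treated for 1 h. Untreated cells served as negative control. Cells in low-melting agarose on precoated slides were lysed at pH 10.5 for 30 min at 4 °C and unwound in 300 mM NaOH/1 mM EDTA (pH >13) for 30 min at 4 °C. Electrophoresis ran 10 min at 16 V, with SYBR Gold staining. Read-out was mean % tail DNA from ≥50 nuclei, duplicates in three independent experiments.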

Experiment [15] deals with T1, DNA topoisomerase 1 (Homo sapiens). The experiment is described as follows: Induction of human recombinant topoisomerase 1-mediated cleavage of 32P-labeled linearized pRYG plasmid DNA at 2.5 uM after 30 mins by agarose gel electrophoresis. In a few lines:
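Recombinant human Top I was incubated with HindIII-linearised pRYG plasmid, 3'-end-labelled with [α-32P]dCTP by Klenow fill-in (about 100000 cpm per reaction). Reactions were stopped with SDS and proteinase K at 45 °C, alkali-denatured, run on a 1% agarose gel and autoradiographed.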

Experiment [16] concerns HT-29. The experiment is described as follows: Cytotoxicity against human HT-29 cells after 48 hrs by MTT assay. The settings on record: HT-29, 48 h. It is filed as functional, cell-based. The gist of the method:
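Cells were seeded at about 5 × 10^3 per well, then given serum-free medium containing 0-10 μM test compound for 48 h at 37 °C. MTT was added at 0.5 mg/mL final for 4 h at 37 °C. Formazan was dissolved in DMSO and OD570 read. IC50 values (50% cell death) came from a fitted log concentration-response curve.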

Experiment [17] deals with HT-29. The experiment is described as follows: Cytotoxicity against human HT-29 cells expressing p53 mutant after 48 hrs by SRB assay. It counts as functional, cell-based. Particulars: HT-29, 48 h. The gist of the method: as §1

For the compound `CCn1cc(-c2nc3ccc([N+](=O)[O-])cc3o2)c(=O)c2cc(F)c(N3CCNC(C)C3)c(F)c21` (configuration not stated), the pIC50 in [1] is 5.85; in [3], 5.35; in experiment [4] it was 5.38; in experiment [6] it was 5.51; in experiment [8], 6.22; in [9], 6.70. Further, the pIC50 in [10] is 5.46; in experiment [12], 5.46; in [17], 5.26. Besides, the Activity entry in [2] was “Dose-dependent effect”; in experiment [5] it was 52%; in [7], 65%; in [13], 13.6%; in experiment [14], 48%. For the same compound, the GI50 in experiment [3] turned out to be 2.8 µM; in experiment [4], 3.3 µM; in [6] it was 0.7 µM; in experiment [12], 0.7 µM; in [17] it was 1 µM. The result in [11] and in experiment [15] was Active. In [16], this compound displayed an IC50 of 0.37 µg/mL (≈ 0.788 µM).

For orientation: pIC50 means the negative decadic logarithm of the IC50, by convention in mol/L. Low values mean a large IC50, high ones a small IC50. As usually defined, the GI50 is the concentration at which growth is held to half of that of the control. Low readings indicate more potent growth inhibition, high ones less potent growth inhibition. As usually defined, the IC50 is the point on the concentration scale where inhibition reaches its midpoint. Higher therefore signals weaker potency in that assay.
